Most compounds without a hit are left out; they make up all but 4.5% or so of the library.
TAAR1 antagonist: human TAAR1 antagonists, primary screen, Fluo-8 calcium fluorescence, CHO RD-HGA16 cells; Trace amine-associated receptor 1 (Homo sapiens), Q96RJ0; antagonist; inhibition, % at 3 µM; 1.5% of 360,000 active; AID 624466, 2012;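 active = inhibition above a per-plate cutoff, the mean inhibition of test compounds on that plate plus 3 SD, cut at about 49% in these data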
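Test system – hTAAR1-expressing CHO RD-HGA16 cells, Gα16-coupled · Also added – β-PEA at EC80 concentration, post-compound challenge · Compound – 3 µM, single point · Incubation – dye loading 75 min at 37 °C, then 30 min room temperature · Measured by – Fluo-8 intracellular calcium dye fluorescence, real-time kinetic reads · Benchmarks – vehicle and agonist controls · Replicates – singlicate, one well per test compound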
GPR7 antag: GPR7 receptor antagonists, primary screen, cell-based, fluorescence, single concentration. 1.1% of 290,000 active. AID 1861, 2009. GPR7-expressing cells, fluorescence antagonist assay. inhibition, % at 4.4 µM; in the data active = inhibition above about 16%, passing the limit was not always enough;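 also: cells stimulated with the agonist NPW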
TAAR1 ag: human TAAR1 agonists, primary screen, Fluo-8 calcium fluorescence, CHO RD-HGA16 cells. Trace amine-associated receptor 1 (Homo sapiens), Q96RJ0. vehicle wells 0%, saturating PEA agonist 100%. activation, % at 3 µM. 0.99% of 360,000 active. AID 624467, 2012;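 active = activation above the mean activation of all test compounds in the run plus 3 SD, cut at about 38% in these data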
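System: CHO RD-HGA16 cells carrying human TAAR1 plus Gα16; Incubation: 17-24 h seeding, 75 min 37 °C dye, 30 min RT; Measured by: Fluo-8 fluorescence, 5 s baseline then 140 s kinetic read; Control set: DMSO and PEA EC100; Replication: single well for each compound.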
CHO parental Ca: ATP-evoked calcium signal inhibitors, parental CHO, primary screen, counter-screen for OX1R antagonist project, cell-based, fluorescence, Fluo-8 calcium dye. 0.63% of 330,000 active. inhibition, % at 5.6 µM. AID 463079, 2010. parental CHO-K1, ATP-induced calcium, Fluo-8 fluorescence;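 active = inhibition above that plate's mean sample inhibition plus 3 SD, cut at about 26% in these data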
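Assay system: parental CHO cells; Read-out basis: percent inhibition of ATP-evoked calcium rise, normalized to controls; Benchmarks: ATP and no-ATP DMSO wells; Compound dosing: single nominal dose of 5.6 µM per compound; Signal: Fluo-8 calcium dye fluorescence; Also added: ATP as calcium-mobilizing challenge; Repeats: singlicate.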
OX1R antag-1: OX1R (HCRTR1) antagonists, primary screen, fluorescence, CHO/OX1R cells, Fluo-8 calcium, orexin A; Fluo-8 calcium fluorescence; inhibition, % at 5 µM; 0.43% of 330,000 active;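 active = inhibition above its plate's threshold, mean inhibition of all tested compounds on the plate plus 3 SD, cut at about 37% in these data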
Target sequence (O43613 whole entry, looked up): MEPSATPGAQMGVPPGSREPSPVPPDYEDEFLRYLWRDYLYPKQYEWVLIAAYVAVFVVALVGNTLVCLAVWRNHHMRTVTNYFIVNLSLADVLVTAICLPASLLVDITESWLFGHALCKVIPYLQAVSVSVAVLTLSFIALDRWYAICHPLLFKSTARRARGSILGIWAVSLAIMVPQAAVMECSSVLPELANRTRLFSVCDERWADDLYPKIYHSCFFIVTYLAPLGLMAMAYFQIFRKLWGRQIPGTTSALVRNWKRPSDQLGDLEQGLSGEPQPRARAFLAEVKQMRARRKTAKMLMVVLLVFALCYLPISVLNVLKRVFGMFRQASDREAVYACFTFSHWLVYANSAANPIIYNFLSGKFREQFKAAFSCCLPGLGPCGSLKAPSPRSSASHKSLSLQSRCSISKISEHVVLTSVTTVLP
OX1R antag-2: antagonists of human orexin 1 receptor (OX1R); Orexin/Hypocretin receptor type 1 (Homo sapiens), O43613; OX1R-expressing cells, FRET antagonist read-out; inhibition, % at 6.6 µM; 1.8% of 330,000 active; AID 485270, 2010; in the data active = inhibition mostly above about 38%, no sharp cut-off; inactive = mostly below about 40%
TAAR1 nonsel count: nonselective antagonists in TAAR1 counter-screen cells, counter-screen for hTAAR1 antagonist project, cell-based, fluorescence, calcium; shares compounds with TAAR1 antagonist; counterscreen cell line, antagonist mode; inhibition, % at 3 µM; 77% of 2,400 active; AID 651780, 2012; in the data active = inhibition above about 22%;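 also: CHO-Ga16 host cells stimulated with ATP at an EC80 level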
TAAR1 antag conf: human TAAR1 antagonists, retest of hits, confirmation, cell-based, fluorescence; inhibition, % at 3 µM; AID 651785, 2012; TAAR1-expressing cells, fluorescence antagonist read-out; 40% of 2,400 active; shares compounds with TAAR1 antagonist; in the data active = inhibition above about 49%;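 also: CHO-Ga16 host cells challenged with agonist PEA near its EC80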
Ga16 nonsel ag: calcium activation in Ga16-expressing cells, counter-screen for TAAR1 antagonist project, cell-based, fluorescence; shares compounds with TAAR1 antagonist; agonist counterscreen; activation, % at 3 µM; 18% of 2,400 active; AID 651953, 2012; in the data active = activation above about 12%
TAAR1 ag counter: TAAR1 activation by candidate antagonists – cell-based, fluorescence, counter-screen for TAAR1 antagonist project; shares compounds with TAAR1 antagonist; hTAAR1 cell line, agonist mode; activation, % at 3 µM; 2% of 2,400 active; in the data active = activation above about 37%;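 also: CHO cells stably expressing TAAR1 with calcium dye readout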
Large screens that a line does not name were inactive (follow-up assays come after a bar, where shown).

O=C(c1ccco1)N1CCN(C(=O)N2CCCC2)CC1	none
C#CCOC(=O)Nc1cc(C)n(-c2ccccc2)n1	none
COc1ccc(N2CCN(C(=O)COC(=O)c3oc4ccc(OC)cc4c3C)CC2)cc1	TAAR1 antagonist 69.4 (no result: GPR7 antag) | TAAR1 nonsel count 42.4 | TAAR1 antag conf 56.6 | Ga16 nonsel ag inactive | TAAR1 ag counter inactive
CCc1ccc(NC(=O)c2cnc(N3CCN(c4ccccn4)CC3)c3ccccc23)cc1	TAAR1 antagonist 68.2 | TAAR1 nonsel count 36.8 | TAAR1 antag conf 55.2 | Ga16 nonsel ag 11.9 | TAAR1 ag counter inactive
COc1ccc(CCNC(=O)C(=O)NCC2CCCN2S(=O)(=O)c2ccccc2)cc1 (stereo not drawn)	TAAR1 antagonist 65.0 (no result: GPR7 antag) | TAAR1 nonsel count 27.4 | TAAR1 antag conf 49.8 | Ga16 nonsel ag inactive | TAAR1 ag counter inactive
CC(C)CC1NC(=O)N(CC(=O)N(C)C2CCCCC2)C1=O (stereo not drawn)	none (no result: GPR7 antag)
O=C(CN1C2=NCCCN2c2ccccc21)c1cccc(Br)c1	none
Cc1ccc(NC(=O)CC2S/C(=N/c3nccs3)N(C)C2=O)cc1C (stereo not drawn)	TAAR1 antagonist 55 | TAAR1 nonsel count 31 | TAAR1 antag conf 50 | Ga16 nonsel ag inactive | TAAR1 ag counter inactive
CCCCN1C(=O)c2ccc(C(=O)Nc3ccc(C)c(S(=O)(=O)N(C)C)c3)cc2C1=O	TAAR1 antagonist 68.0 | TAAR1 nonsel count 50.4 | TAAR1 antag conf 53.8 | Ga16 nonsel ag 12.9 | TAAR1 ag counter inactive
COc1cccc(NC(=O)C(=O)N/N=C/c2cc(C)n(-c3ccc(Cl)c(Cl)c3)c2C)c1	none
COc1cccc(CN(C(=O)/C=C/c2ccco2)C2CCS(=O)(=O)C2)c1 (stereo not drawn)	none
c1ccc(SCc2cn(C[C@H]3CC[C@@H]([C@@H]4CC[C@H](Cn5cc(CSc6ccccc6)nn5)O4)O3)nn2)cc1	TAAR1 antagonist 71 | TAAR1 nonsel count 37 | TAAR1 antag conf 56 | Ga16 nonsel ag 14 | TAAR1 ag counter inactive
C=CCOC(=O)C1=C(C)NC(SCC(=O)Nc2nccs2)=C(C#N)C1c1cccs1 (stereo not drawn)	TAAR1 antagonist 53 | TAAR1 nonsel count inactive | TAAR1 antag conf inactive | Ga16 nonsel ag inactive | TAAR1 ag counter inactive
Cc1ccc(C)c(OCCC(=O)OCC(=O)NCCNC(=O)COC(=O)CCOc2cc(C)ccc2C)c1	TAAR1 antagonist 86.7 (no result: GPR7 antag) | TAAR1 nonsel count 47.7 | TAAR1 antag conf 68.2 | Ga16 nonsel ag 16.5 | TAAR1 ag counter inactive
CCCCNC(=O)C[C@@H]1C[C@@]2(C(=O)OC)CCCCC=C2N(CCC2=CCCCC2)C1=O	none (no result: GPR7 antag, CHO parental Ca, OX1R antag-1, OX1R antag-2)
